According to ChEMBL document CHEMBL3112522, “Bicyclic brominated furanones: a new class of quorum sensing modulators that inhibit bacterial biofilm formation” (Bioorg Med Chem, 2014):
Calls of active or inactive are those of the source. The rule behind the calls is not given here.

How the values were obtained:
[1] = test system: Pseudomonas aeruginosa; assay: Toxicity in Pseudomonas aeruginosa PAO1 assessed as planktonic growth inhibition at 400 uM after 24 hrs; assay type: organism-based; settings: in vivo
[2] = target: T1, Transcriptional activator protein LasR (Pseudomonas aeruginosa (strain ATCC 15692 / PAO1 / 1C / PRS 101 / LMG12228)) (UniProt P25084); assay: Antagonist activity at LasR in Pseudomonas aeruginosa PAO-JP2 expressing LasI assessed as inhibition of GFP production at 50 to 300 uM after 24 hrs by fluorescence assay in presence of 3-oxo-C12-HSL
T1 sequence (whole entry): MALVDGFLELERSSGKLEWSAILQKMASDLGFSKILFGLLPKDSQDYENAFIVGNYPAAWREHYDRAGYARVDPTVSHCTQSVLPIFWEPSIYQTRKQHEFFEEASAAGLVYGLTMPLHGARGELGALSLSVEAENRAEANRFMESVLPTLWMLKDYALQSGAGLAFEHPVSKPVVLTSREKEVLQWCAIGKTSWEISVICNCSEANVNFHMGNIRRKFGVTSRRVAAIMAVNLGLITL
Outline: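 PAO-JP2 (plasI-LVAgfp) grown in M9 with 300 µg/mL carbenicillin to OD600 0.1, given 1 µM 3-oxo-C12-HSL ± compound at varied concentrations, incubated 24 h at 37 °C with shaking at 250 rpm. GFP read at ex 500/em 540 nm, M9 background subtracted, divided by OD600 and normalized to the BF-free control. Four replicates.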

[3] = target: T1, Transcriptional activator protein LasR (Pseudomonas aeruginosa (strain ATCC 15692 / PAO1 / 1C / PRS 101 / LMG12228)); assay: Antagonist activity at LasR in Pseudomonas aeruginosa PAO1 expressing LasI assessed as inhibition of GFP production at 50 to 150 uM after 24 hrs by fluorescence assay
[4] = test system: Escherichia coli; assay: Antibacterial activity against Escherichia coli RP437 expressing red fluorescence protein assessed as inhibition of biofilm formation measured as reduction in mean thickness of biofilm at 200 uM after 24 hrs by confocal laser scanning microscopic analysis; assay type: functional, organism-based
Outline: (§1)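 E. coli RP437 (pRSH103, red fluorescent; grown in LB with 10 µg/mL tetracycline) formed biofilms on 316 stainless-steel coupons with 200 µM compound or 0.4% DMSO control, static, 37 °C, 24 h. Coupons rinsed three times in 0.9% NaCl, then imaged by CLSM. COMSTAT gave biomass, mean thickness and surface area from z-stacks at four locations, normalized to the BF-free control. Four replicates.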

[5] = test system: Escherichia coli; assay: Antibacterial activity against Escherichia coli RP437 expressing red fluorescence protein assessed as inhibition of biofilm formation measured as reduction in biomass at 200 uM after 24 hrs by confocal laser scanning microscopic analysis; assay type: functional, organism-based; outline: as §1
[6] = test system: Escherichia coli; assay: Antibacterial activity against Escherichia coli RP437 expressing red fluorescence protein assessed as inhibition of biofilm formation at 200 uM after 24 hrs by confocal laser scanning microscopic analysis; assay type: functional, organism-based; outline: as §1
[7] = test system: Escherichia coli; assay: Toxicity in Escherichia coli RP437 assessed as planktonic growth inhibition at 200 uM after 24 hrs; assay type: organism-based; settings: in vivo
Outline: (§2)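 E. coli RP437 in LB at 37 °C, started at OD600 0.05 in 96-well plates with 200 µM compound (DMSO stock), shaken at 250 rpm. OD600 read at 0, 2, 4, 6, 8, 10, 12 and 24 h, normalized to the BF-free control. Six replicates.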

[8] = Cytotoxicity against human SK-N-SH cells assessed as cell survival at 400 uM incubated for 1 hr followed by compound washout measured after 48 hrs by CCK-8 assay relative to control; assay type: cell-based; settings: read-out: Survival
Outline: (§3)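 SK-N-SH cells were grown in EMEM with 10% FBS, penicillin/streptomycin and 2.0 mM L-glutamine at 37 °C, 5% CO2. Wells were seeded at 5×10^4 cells/mL and left 24 h to adhere. Cells were exposed for 1 h in fresh medium, with DMSO-matched controls, then washed twice. After 0, 24 or 48 h recovery, CCK-8 A450 was read. Survival = (sample−medium)/(control−medium)×100.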

[9] = Cytotoxicity against human SK-N-SH cells assessed as cell survival at 400 uM incubated for 1 hr followed by compound washout measured after 24 hrs by CCK-8 assay relative to control; assay type: cell-based; settings: read-out: Survival; outline: as §3
[10] = test system: Pseudomonas aeruginosa; assay: Antibacterial activity against Pseudomonas aeruginosa PAO1 expressing green fluorescence protein assessed as inhibition of biofilm formation at 400 uM after 24 hrs by confocal laser scanning microscopic analysis; assay type: functional, organism-based
Outline: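 PA01-GFP (pSMC2; grown in LB with 300 µg/mL carbenicillin) formed biofilms on stainless-steel coupons with 400 µM compound, static, 37 °C, 24 h. Coupons rinsed three times in 0.9% saline, then imaged by CLSM.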

[11] = test system: SK-N-SH; assay: Cytotoxicity against human SK-N-SH cells assessed as cell survival at 100 uM incubated for 1 hr followed by compound washout measured up to 48 hrs by CCK-8 assay; assay type: cell-based
Outline: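 SK-N-SH cells seeded at 5×10^4 cells/mL (100 µL) in EMEM with 10% FBS and allowed to adhere 24 h. Exposed 1 h to 100 µM compound or DMSO control, washed twice, then allowed to recover 0, 24 or 48 h. Live cells measured by CCK-8 at A450. Survival = (sample − medium)/(control − medium) × 100.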

[12] = target: T2, HTH-type quorum-sensing regulator RhlR (Pseudomonas aeruginosa (strain ATCC 15692 / PAO1 / 1C / PRS 101 / LMG12228)) (UniProt P54292); assay: Agonist activity at RhlR in Pseudomonas aeruginosa PAO-JP2 expressing RhlI assessed as effect on GFP production at 50 to 300 uM after 24 hrs by fluorescence assay in presence of 3-oxo-C12-HSL and C4-HSL relative to control
T2 sequence (whole entry): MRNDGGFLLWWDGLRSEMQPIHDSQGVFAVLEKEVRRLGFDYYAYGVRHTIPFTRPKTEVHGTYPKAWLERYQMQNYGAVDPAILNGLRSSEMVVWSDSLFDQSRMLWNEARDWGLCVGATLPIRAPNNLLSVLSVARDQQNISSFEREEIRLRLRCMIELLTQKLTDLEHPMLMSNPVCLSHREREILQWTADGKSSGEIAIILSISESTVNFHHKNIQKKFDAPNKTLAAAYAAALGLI
Outline: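 PAO-JP2 (prhlI-LVAgfp) grown in M9 with 300 µg/mL carbenicillin to OD600 0.1, dosed with 1 µM 3-oxo-C12-HSL and 10 µM C4-HSL ± compound, shaken at 250 rpm and 37 °C for 24 h. GFP read at ex 500/em 540 nm, M9 background subtracted, divided by OD600 and normalized to the BF-free control. Four replicates.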

[13] = test system: Pseudomonas aeruginosa; assay: Antibacterial activity against Pseudomonas aeruginosa PAO1 assessed as inhibition of biofilm formation incubated for 24 hrs followed by compound-washout measured after 30 mins by crystal-violet staining-based colorimetric assay; assay type: functional, organism-based
Outline: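 P. aeruginosa subcultured at OD600 0.1 in LB with compound (DMSO stock) in 96-well polystyrene plates, stationary, 37 °C, 24 h. Wells washed and dried 30 min, stained with 0.1% crystal violet for 30 min, washed, dye solubilized in 95% EtOH, A540 read. Values are (sample − medium)/(DMSO control − medium) × 100. Four replicates.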

[14] = test system: Pseudomonas aeruginosa; assay: Antibacterial activity against Pseudomonas aeruginosa PAO1 expressing green fluorescence protein assessed as inhibition of biofilm formation measured as reduction in biomass at 400 uM after 24 hrs by confocal laser scanning microscopic analysis relative to control; assay type: functional; settings: PAO1, 24 h
[15] = test system: Pseudomonas aeruginosa; assay: Inhibition of quorum sensing system in Pseudomonas aeruginosa PAO-JP2 assessed as reduction of elastase B production at 300 uM after 24 hrs by congo-red staining-based assay relative to control
Outline: (§4)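 PAO-JP2 grown in PTSB at 37 °C, subcultured at OD600 0.05 with 5 µM 3-oxo-C12-HSL and 10 µM C4-HSL ± compound, shaken at 250 rpm for 24 h. Filtered supernatant (100 µL) incubated with Elastin-Congo red (4.5 mg in 900 µL Tris-HCl pH 7.2, 1 mM CaCl2) for 24 h at 37 °C, stopped with EDTA. A490 read minus bacteria-free blank, normalized to control. Four replicates.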

[16] = Cytotoxicity against human SK-N-SH cells assessed as cell survival at 400 uM incubated for 1 hr followed by compound washout measured immediately by CCK-8 assay relative to control; assay type: cell-based; settings: read-out: Survival; outline: as §3
[17] = target: T2, HTH-type quorum-sensing regulator RhlR (Pseudomonas aeruginosa (strain ATCC 15692 / PAO1 / 1C / PRS 101 / LMG12228)); assay: Agonist activity at RhlR in Pseudomonas aeruginosa PAO1 expressing RhlI assessed as effect on GFP production at 50 to 300 uM after 24 hrs by fluorescence assay relative to control
Outline: (§5)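 PAO1 (prhlI-LVAgfp) grown in M9 with 300 µg/mL carbenicillin to OD600 0.1, exposed to compound at 50, 150 or 300 µM for 24 h at 37 °C with shaking at 250 rpm. Fluorescence read at ex 500/em 540 nm, M9 background subtracted, divided by OD600 and normalized to the BF-free control. Four replicates.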

[18] = target: T1, Transcriptional activator protein LasR (Pseudomonas aeruginosa (strain ATCC 15692 / PAO1 / 1C / PRS 101 / LMG12228)); assay: Antagonist activity at LasR in Pseudomonas aeruginosa PAO1 expressing LasI assessed as inhibition of GFP production at 300 uM after 24 hrs by fluorescence assay relative to control
[19] = test system: Pseudomonas aeruginosa; assay: Antibacterial activity against Pseudomonas aeruginosa PAO1 expressing green fluorescence protein assessed as inhibition of biofilm formation measured as reduction in surface area at 400 uM after 24 hrs by confocal laser scanning microscopic analysis relative to control; assay type: functional, organism-based
[20] = test system: Escherichia coli; assay: Antibacterial activity against Escherichia coli RP437 expressing red fluorescence protein assessed as inhibition of biofilm formation measured as reduction in surface area at 200 uM after 24 hrs by confocal laser scanning microscopic analysis; assay type: functional, organism-based; outline: as §1
[21] = target: T1, Transcriptional activator protein LasR (Pseudomonas aeruginosa (strain ATCC 15692 / PAO1 / 1C / PRS 101 / LMG12228)); assay: Antagonist activity at LasR in Pseudomonas aeruginosa PAO1 expressing LasI assessed as inhibition of GFP production at 50 to 300 uM after 24 hrs by fluorescence assay relative to control
[22] = test system: Escherichia coli; assay: Toxicity in Escherichia coli RP437 assessed as planktonic growth inhibition at 200 uM up to 8 hrs; assay type: organism-based; settings: in vivo; outline: as §2
[23] = test system: Pseudomonas aeruginosa; assay: Antibacterial activity against Pseudomonas aeruginosa PAO1 expressing green fluorescence protein assessed as inhibition of biofilm formation measured as reduction in mean thickness of biofilm at 400 uM after 24 hrs by confocal laser scanning microscopic analysis relative to control; assay type: functional
[24] = target: T2, HTH-type quorum-sensing regulator RhlR (Pseudomonas aeruginosa (strain ATCC 15692 / PAO1 / 1C / PRS 101 / LMG12228)); assay: Agonist activity at RhlR in Pseudomonas aeruginosa PAO1 expressing RhlI assessed as stimulation of GFP production at 150 uM after 24 hrs by fluorescence assay relative to control; outline: as §5
[25] = target: T2, HTH-type quorum-sensing regulator RhlR (Pseudomonas aeruginosa (strain ATCC 15692 / PAO1 / 1C / PRS 101 / LMG12228)); assay: Agonist activity at RhlR in Pseudomonas aeruginosa PAO1 expressing RhlI assessed as stimulation of GFP production at 300 uM after 24 hrs by fluorescence assay relative to control; outline: as §5
[26] = test system: Pseudomonas aeruginosa; assay: Inhibition of quorum sensing system in Pseudomonas aeruginosa PAO-JP2 assessed as reduction of elastase B production after 24 hrs by congo-red staining-based assay; outline: as §4

| SMILES | Activity [1] | inhibition [2] | inhibition [3] | inhibition [4] | inhibition [5] | inhibition [6] | Activity [7] | viability at 1 h, 400 µM [8] [%] | viability at 1 h, 400 µM [9] [%] | inhibition [10] | Activity [11] | Activity [12] | IC50 [13] [µM] | inhibition at 400 µM [14] [%] | inhibition [15] [%] | viability at 1 h, 400 µM [16] [%] | Activity [17] | inhibition [18] [%] | inhibition [19] | inhibition [20] | further results |
| --- | --- | --- | --- | --- | --- | --- | --- | --- | --- | --- | --- | --- | --- | --- | --- | --- | --- | --- | --- | --- | --- |
| O=C1C=C2CCCCC(Br)=C2O1 | Non-toxic | Active | Active | Active | Active | Active | Non-toxic | 13 | 7 | Active | Non-toxic | inactive | 140 | 50 | 80 | 44 | inactive | 69 | Active | Active | – |
| CC1=C(Br)/C(=C\Br)OC1=O | – | Active | – | Active | Active | Active | – | < 2 | < 2 | – | Toxic | – | – | – | – | 29 | inactive | – | – | Active | inhibition [21]: 46%; Activity [22]: Toxic |
| O=C1C=C2CCC(Br)=C2O1 | Non-toxic | Active | – | Active | Active | Active | Non-toxic | 6 | 21 | Active | Non-toxic | Active | > 400 | 53 | 80 | 76 | – | – | Active | Active | inhibition [23]: inactive; inhibition [21]: Active; Activity [24]: 82.6%; Activity [25]: 165% |
| O=C1C=C(Br)/C(=C/Br)O1 | Toxic | – | – | – | – | – | – | – | – | Active | – | – | – | – | – | – | – | – | – | – | – |
| O=C1C=C2CCCC(Br)=C2O1 | Non-toxic | Active | Active | Active | Active | Active | Non-toxic | 50 | 50 | Active | Non-toxic | inactive | 146 | 71 | 80 | 76 | inactive | 78 | Active | Active | inhibition at 400 µM ([23]; PAO1, 24 h): 60%; inhibition [26]: Dose-dependent effect |
